# Screening results deposited in PubChem by several laboratories.
# Ecoli tolC = growth inhibitors of E. coli tolC mutant, primary screen, strain BW25113 ΔtolC::kan, 384-well | hit rate 2.2% among 65,000 | OD615 | growth inhibition, % at 10 µM (by protocol);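 active = growth inhibition at or above a cutoff equal to the mean over every tested compound plus 3 SD, cut at about 60% in these data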;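 note: growth measured after 20 h incubation at 37 °C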
#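 signal = optical density read at 615 nm | test system = E. coli ΔtolC::kan strain BW25113 | timing = 20 h compound exposure of bacteria at 37 °C | buffer or medium = LB medium plus 50 µg/mL kanamycin | compound dosing = 10 µM final, single dose | evaluation = % inhibition of E. coli growth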
# PTK2B oligo ant = antagonists of Pyk2 self-association, primary screen, Q293 cells, FERM NanoBiT luminescence, HTS | active compounds read low | z-score (the deposit names both 25 µM and 10 µM) | hit rate 0.83% among 99,000 | AID 1347419, 2020;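 active = Z-score of -3 or lower, scaled per plate to the spread of control and sample wells; inactive = z-score above -3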;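 note: negative z-score means lost luminescence so less FERM oligomerization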
# Cav32 inh = Cav3.2 calcium influx blockers – cell-based, Fluo-4 calcium fluorescence, FDSS, MLSMR library, primary screen. B-score at 10 µM. Cav3.2-expressing cells; active compounds read low. hit rate 4% among 100,000. Voltage-dependent T-type calcium channel subunit alpha-1H (Homo sapiens), O95180;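 active = single-dose well whose peak fluorescence ratio is a statistical outlier from its plate by either plate-standardised score or position-corrected B-score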
# Ecoli WT expand = growth inhibitors of wild-type E. coli, primary screen, strain BW25113, expanded library, OD600; OD600 absorbance; growth inhibition, % at 100 µM; hit rate 0.15% among 98,000; AID 710, 2007;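 active = growth inhibition above about 50% at one test dose, limit read from the data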;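 note: growth measured after 20 h incubation at 37 °C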
# PostGolgi yeast = phenotypic screen on post-Golgi transport, primary screen; post-Golgi transport phenotypic cell assay; inhibition, % at 10 µM; hit rate 0.9% among 98,000; AID 739, 2007;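 note: yeast cells grown in 1536-well plates; yeast grown about 18 h at 30C before absorbance read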
# PostGolgi ctrl = growth inhibition of yeast control strain, primary screen, counter-screen for post-Golgi transport modulator project; efflux-deficient yeast background strain, growth absorbance A615, 16 h; inhibition, % at 10 µM; hit rate 5% among 98,000
# * hit, by the source's call; nt = no result shown. This is a sample that favours compounds with a hit; in the whole collection about 8.7% have one here. Cut-off read from the data, not from the text of the source, unless noted: active = inhibition above about 30%; inactive = the rest.
SMILES,Ecoli tolC,PTK2B oligo ant,Cav32 inh,Ecoli WT expand,PostGolgi yeast,PostGolgi ctrl
O=C1c2cccc3c(O)ccc(c23)C(=O)N1Cc1ccccc1,nt,-0.09,-10.1*,-2.0,30.4*,22.6
Cc1ccc(C2CC(C(F)(F)F)n3nc(C(=O)NCCN4CCOCC4)cc3N2)cc1 (stereo not drawn),18.4,0.82,0.657,2.0,-7.5,-0.1
Cc1ccc(NC(=O)c2ccc(NS(=O)(=O)c3c(C)noc3C)cc2)cc1C,76.5*,-0.01,-2.49,7.0,1.6,0.7
O=C(COc1ccc(Cl)cc1)Nc1ccc(Cl)cn1,-7.2,-0.43,-1.69,10.0,-4.9,-0.7
O=C(Nc1nccs1)C1CCCN1S(=O)(=O)c1ccc(Cl)cc1 (stereo not drawn),-9.9,-0.76,0.207,-7.0,10.7,11.8
Cc1ccc(-c2csc(NC(=O)CSc3ncn(-c4ccccc4)n3)n2)cc1,-8.8,-0.12,-0.129,-20.0,-5.2,-3.4
Cc1cc(C)cc(OCC(=O)Nc2ccc(N3CCN(C(=O)c4ccco4)CC3)cc2)c1,nt,-1.54,-1.37,-1.0,-1.9,-2.5
C/C(=N\O)c1ccccc1C(=O)O,-5.8,-3.28*,-0.475,-1.0,0.5,5.8
FC(F)(F)c1cccc(Sc2cc(C(F)(F)F)nc(-c3ccccn3)n2)c1,nt,-0.8,-3.77,-4.0,-10.2,42.3*
O=C(CC(SCc1ccco1)c1ccc(O)cc1)c1cccs1 (stereo not drawn),24.2,0.83,-4.48*,13.0,-4.9,17.0
CCOC(=O)C1=C(c2ccccc2)N=C2SCC(=O)N2C1c1cccc(OC)c1 (stereo not drawn),nt,-0.7,-1.47,5.0,2.6,9.6
CNC(=O)c1ccc(N(Cc2ccccc2)S(C)(=O)=O)cc1,-22.0,1.28,-0.216,2.0,-1.8,-7.0
COc1ccc(-c2nc3n(n2)C(c2ccccc2Cl)C(C(N)=O)=C(C)N3)cc1 (stereo not drawn),-4.6,nt,0.837,8.0,-1.7,12.4
CCOC(=O)c1ccc(NC(=O)CSc2nnc(-c3cccs3)n2CC)cc1,1.0,-1.25,0.324,-6.0,-1.2,11.5
COc1cc(C2C(C#N)=C(N)OC3=C2C(=O)CC(C)(C)C3)ccc1OC(=O)N1CCOCC1 (stereo not drawn),-8.4,1.12,1.32,2.0,0.5,32.9*
CCC1Oc2ccc(C)cc2N(CC(=O)NCC2COc3ccccc3O2)C1=O (stereo not drawn),nt,nt,-5.17*,-8.0,0.4,nt
CC1CCN(c2nc3c(c(=O)[nH]c(=O)n3C)n2Cc2ccccc2Cl)CC1,10.2,nt,-4.5*,-9.0,-0.7,39.6*
CCOC(=O)c1c(NS(C)(=O)=O)sc2c1CCC(C)C2 (stereo not drawn),11.9,2.48,-10.2*,-6.0,-3.0,31.6*
O=C(c1ccc(Cl)cc1)c1oc2ccccc2c1CS(=O)(=O)c1ccccc1,nt,-1.51,-2.83,-19.0,2.3,31.4*
O=C(NC(NNc1ccc([N+](=O)[O-])cc1)(C(F)(F)F)C(F)(F)F)c1ccc(Cl)cc1,nt,0.02,0.801,-8.0,20.9,58.5*
CCN(CCCNC(=O)CC(C(=O)N1CCc2ccccc21)n1ccnc1)c1ccccc1 (stereo not drawn),11.4,-0.53,-4.62*,9.0,14.1,3.3
CCc1ccc(-c2nc(CN3CCC(C(=O)NCc4ccc(F)cc4)CC3)c(C)o2)cc1,14.2,-0.78,-7.27*,-4.0,-0.2,17.1
Cc1cc(NC(=O)c2ccc(S(=O)(=O)N3CCOCC3)cc2)nc2c1c(=O)oc1ccccc12,15.6,nt,nt,-12.0,31.3*,4.0
CCOC(=O)c1c(C)oc2c1c(C(c1ccccc1)N1CCOCC1)c(O)c1ccccc12 (stereo not drawn),nt,-1.5,-1.17,-3.0,-3.9,28.7
COc1ccc(C(=O)COC(=O)[C@H](C)Nc2ccc(C(F)(F)F)cc2[N+](=O)[O-])cc1,nt,0.46,-1.05,-13.0,2.7,1.2
SMILES,Ecoli tolC,PTK2B oligo ant,Cav32 inh,Ecoli WT expand,PostGolgi yeast,PostGolgi ctrl
O=C1c2cccnc2C(=O)N1Cc1ccccc1,-14.3,nt,-0.67,-8.0,7.2,3.7
COc1ccc(S(=O)(=O)N2CCN(CC(=O)Nc3ccc(C)c(F)c3)CC2)cc1,10.4,0.29,-4.2*,-8.0,2.2,-1.0
Cc1ccc(-c2nc3ccccn3c2NCc2ccc3c(c2)OCO3)cc1,nt,0.15,-4.41*,2.0,-2.0,23.2
CCOC(=O)c1oc2cc(O)ccc2c(=O)c1-c1ccc(OC)cc1,nt,-1.71,1.76,7.0,-2.4,10.7
C=CCn1c(SCC(=O)NC2CCCC2)nc2scc(-c3ccco3)c2c1=O,-13.5,0.64,-1.38,-7.0,9.0,-2.1
Cc1cc(C)c(C(=O)COC(=O)[C@H](C)Nc2ccc(C(F)(F)F)cc2[N+](=O)[O-])c(C)c1,nt,1.76,-4.37*,-5.0,2.0,5.1
O=C(NCc1cccs1)c1nn2cccnc2c1Cl,-7.4,0.6,0.0233,1.0,0.5,6.1
CC(NC(=O)CCSc1nc(-c2ccc3c(c2)OCO3)cc(C(F)(F)F)n1)c1ccccc1 (stereo not drawn),nt,0.05,-5.24*,2.0,4.7,4.3
Cc1cccc(NC(=O)c2cc(S(=O)(=O)c3ccccc3)ccc2Cl)c1,nt,-0.23,-5.56*,-14.0,4.1,8.4
CC(=O)c1ccc(N2CCN(C(=O)c3ccc(Br)cc3)CC2)c(F)c1,12.2,1.23,-0.429,-2.0,86.8*,53.6*
Cc1ccc(OCC(=O)N2CCN(c3nnc(-c4ccccc4)c4ccccc34)CC2)cc1,nt,-1.64,-9.65*,-20.0,-7.8,27.7
CC(C)NC(=O)c1onc(CSc2ccccc2F)c1C(=O)O,nt,nt,0.666,-6.0,-2.2,38.8*
CCOC(=O)C1=C(C)N(Cc2ccccc2)C(=O)NC1c1ccc(OC)cc1 (stereo not drawn),nt,-2.82,-5.83*,6.0,-1.9,22.0
CCOc1ccc(NS(=O)(=O)c2ccc3[nH]cc(C(=O)NC(C)CC)c(=O)c3c2)cc1 (stereo not drawn),100.0*,-0.06,nt,-1.0,8.2,1.6
Cc1ccc(-c2nc3c(=O)n(C)c4ccccc4c3o2)cc1,13.0,-1.81,-0.658,-4.0,11.5,77.0*
COCCOC(=O)c1c(C)oc2ccc(OC(=O)c3cccs3)cc12,40.3,1.55,0.221,-6.0,-2.6,13.3
Cc1ccc(C2NC(=O)c3c(sc4c3CCN(C)C4)N2)s1 (stereo not drawn),-13.9,-0.95,-0.0568,-7.0,15.3,25.7
COc1ccccc1-c1nc(C#N)c(N2CCCCCC2)o1,nt,-0.5,-2.26,3.0,-9.8,42.1*
Cc1cccc(NC(=O)c2cc(NC(=O)C3CC=CCC3C(=O)O)ccc2N2CCOCC2)c1 (stereo not drawn),8.8,0.95,0.132,4.0,1.1,14.3
CCOc1cc(S(=O)(=O)NC2CC2)c(OCC)cc1-n1cnnn1,nt,0.82,0.173,-2.0,1.8,10.3
CC(C)N(Cc1nc(-c2ccc(Cl)cc2)no1)C(=O)c1cccs1,68.2*,-1.19,-2.17,-1.0,-4.4,26.8
CCn1c(SCC(=O)NCC(=O)Nc2ccc(F)cc2)nnc1-c1ccncc1,nt,0.43,0.505,-2.0,-1.6,34.7*
CC(C)c1ccc2oc(=O)cc(CN3CCN(c4ccc(F)cc4)CC3)c2c1,37.3,-0.8,nt,-15.0,4.8,32.8*
N#Cc1nc(COc2ccc(-c3ccccc3)cc2)oc1NCCCN1CCOCC1,34.7,-0.54,-1.88,15.0,78.1*,16.1
